From ChEMBL document CHEMBL1134668, “Hydrazinonaphthalene and azonaphthalene thrombopoietin mimics are nonpeptidyl promoters of megakaryocytopoiesis” (J Med Chem, 2001) come the findings set out here.

The target in assay [1] is T1, Thrombopoietin receptor (Homo sapiens) (UniProt P40238).
T1 sequence (whole entry): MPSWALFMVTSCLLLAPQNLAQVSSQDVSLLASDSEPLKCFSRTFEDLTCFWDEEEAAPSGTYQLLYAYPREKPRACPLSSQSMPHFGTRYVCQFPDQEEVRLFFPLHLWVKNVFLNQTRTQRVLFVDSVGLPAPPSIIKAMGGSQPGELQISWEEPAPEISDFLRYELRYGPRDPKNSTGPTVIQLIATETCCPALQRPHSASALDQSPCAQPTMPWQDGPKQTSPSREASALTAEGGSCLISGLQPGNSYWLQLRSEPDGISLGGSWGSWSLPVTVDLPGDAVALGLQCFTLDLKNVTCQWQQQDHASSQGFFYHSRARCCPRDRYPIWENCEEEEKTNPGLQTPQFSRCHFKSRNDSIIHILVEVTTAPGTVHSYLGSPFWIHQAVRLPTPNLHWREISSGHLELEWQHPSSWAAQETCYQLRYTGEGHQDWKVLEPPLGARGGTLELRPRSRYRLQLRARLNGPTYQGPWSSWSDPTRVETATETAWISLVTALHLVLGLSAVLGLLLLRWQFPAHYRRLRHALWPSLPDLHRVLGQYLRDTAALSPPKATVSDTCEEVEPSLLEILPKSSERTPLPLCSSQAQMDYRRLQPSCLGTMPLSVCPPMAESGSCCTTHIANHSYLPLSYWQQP
Nature of the assay: Thrombopoietin luciferase activity in BAF-3 cells. It is filed as cell-based. The settings on record: BaF3.

The target of another assay is T2, Thrombopoietin receptor (Homo sapiens, UniProt P40238).
T2 sequence (P40238 whole entry): T1 sequence (whole entry)
Nature of the assay: Effective concentration for thrombopoietin luciferase activity was determined in BAF-3 cells. Type of assay: cell-based, BaF3.

The nature of assay [2]: Compound tested for UT7/TPO cell proliferation activity (%TPO) using proliferation assay. It is filed as functional, Homo sapiens. An outline of the steps:
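UT7/TPO cells kept in IMDM/10% FBS/glutamine plus rhTPO, starved overnight without TPO. Cells (0.2 × 10^6/mL) in starving medium incubated with compounds (0.32% DMSO final) or rhTPO, 37 °C, 5% CO2, 72 h. Pellet DNA content read by BrdU kit. Mean value over control as % of maximal-TPO response, duplicates, plotted vs concentration for EC50.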

pEC50: −log10 of the molar value. Where only a bound is given, the exact number is not on record here.

By pEC50 is commonly meant the EC50 on a negative log10 scale, so that one unit is a factor of ten. A high value points to a low EC50.

For the molecule `O=C(O)c1cccc2c(/N=N/c3c(O)cc(S(=O)(=O)O)c4ccccc34)c(O)ccc12`, the Efficacy in assay [1] is below 5%.
Turning to `O=S(=O)(O)c1cc(O)c(/N=N/c2c(O)ccc3ccc(O)cc23)c2ccccc12`, the Efficacy in assay [1] turned out to be 31%. The molecule further gave a pEC50 on Thrombopoietin receptor of 5.70.
In the same order, the values of `Cc1ccc(-n2[nH]c(C(C)(C)C)c(/N=N/c3c(O)cc(S(=O)(=O)O)c4ccccc34)c2=O)cc1C` are 72% and 6.52.
In turn, `O=S(=O)(O)c1ccc(/N=N/c2c(O)ccc3ccccc23)c2ccccc12` yielded an Efficacy in assay [1] below 5%.
For `Cc1n[nH]c(O)c1/N=N/c1c(O)cc(S(=O)(=O)O)c2ccccc12`, in assay [1], the Efficacy is below 5%.
`Cc1[nH]n(-c2ccc(S(=O)(=O)O)cc2)c(=O)c1/N=N/c1c(O)cc(S(=O)(=O)O)c2ccccc12`: the Efficacy in assay [1] is below 5%.
Regarding `Cc1[nH]n(-c2ccc(C(F)(F)F)cc2)c(=O)c1/N=N/c1c(O)cc(S(=O)(=O)O)c2ccccc12`, the Efficacy in assay [1] was 39%; in assay [2], 100%. Also, the pEC50 on Thrombopoietin receptor is 7.00.
Molecule `O=S(=O)(O)c1cc(O)c(/N=N/c2ccc(O)c3ccc(O)cc23)c2ccccc12` came in with an Efficacy in assay [1] below 5%.
For `Cc1[nH]n(-c2ccc(F)cc2)c(=O)c1/N=N/c1c(O)cc(S(=O)(=O)O)c2ccccc12`, in assay [1], the Efficacy is 39%. Moreover, the negative logarithm of the EC50 (pEC50) on Thrombopoietin receptor is 6.30.
For `COc1ccc2ccc(O)c(/N=N/c3c(O)cc(S(=O)(=O)O)c4ccccc34)c2c1`, in that order: 85% and 6.52.
`Cc1[nH]n(C)c(=O)c1/N=N/c1c(O)cc(S(=O)(=O)O)c2ccccc12` registered an Efficacy in assay [1] below 5%.
In turn, `Cc1[nH]n(-c2ccccc2)c(=O)c1/N=N/c1c(O)cc(C(=O)O)c2ccccc12` registered an Efficacy in assay [1] of 21%. The molecule also showed a pEC50 at Thrombopoietin receptor of 5.30.
In assay [1], `Oc1ccc2ccccc2c1/N=N/c1c(O)ccc2ccccc12` gave an Efficacy below 5%.
On the same count and under the same terms, next, `Cc1[nH]n(-c2ccc(C(=O)O)cc2)c(=O)c1/N=N/c1c(O)cc(S(=O)(=O)O)c2ccccc12`: below 5%.
Regarding `O=S(=O)(O)c1cc(O)c(/N=N/c2c(O)cc(O)c3ccccc23)c2ccccc12`, in assay [1], the Efficacy was 16%. Besides, the pEC50 on Thrombopoietin receptor is 5.30.
`Cc1ccc(-n2[nH]c(C)c(/N=N/c3c(O)cc(C(=O)O)c4ccccc34)c2=O)cc1C` had an Efficacy in assay [1] of 24%. Further, the pEC50 on Thrombopoietin receptor is 6.00.
For `O=S(=O)(O)c1cc(O)c(/N=N/c2c(O)c(O)cc3ccccc23)c2ccccc12`, in that order: 26% and 5.70.
Turning to `Cc1[nH]n(-c2cc(Cl)c(S(=O)(=O)O)cc2Cl)c(=O)c1/N=N/c1c(O)cc(S(=O)(=O)O)c2ccccc12`, the Efficacy in assay [1] is below 5%.
In assay [1], `Cc1[nH]n(-c2cccc([N+](=O)[O-])c2)c(=O)c1/N=N/c1c(O)cc(S(=O)(=O)O)c2ccccc12` displayed an Efficacy of 28%. Besides, the negative logarithm of the EC50 (pEC50) on Thrombopoietin receptor is 6.52.
On to `Cc1[nH]n(-c2ccccc2[N+](=O)[O-])c(=O)c1/N=N/c1c(O)cc(S(=O)(=O)O)c2ccccc12`, for which the Efficacy in assay [1] turned out to be 19%. On Thrombopoietin receptor, this molecule had a pEC50 of 5.10.
In the same order, the values of `Cc1[nH]n(-c2ccc(OCc3ccccc3)cc2)c(=O)c1/N=N/c1c(O)cc(S(=O)(=O)O)c2ccccc12` are 34% and 6.70.
Molecule `O=S(=O)(O)c1cc(O)c(/N=N/c2c(O)ccc3cc(O)ccc23)c2ccccc12` had an Efficacy in assay [1] of 16%. Moreover, at Thrombopoietin receptor, the negative-log EC50 (pEC50) was 5.70.
In turn, `Cc1[nH]n(-c2ccccc2Cl)c(=O)c1/N=N/c1c(O)cc(S(=O)(=O)O)c2ccccc12` showed an Efficacy in assay [1] of 6%. For the same molecule, on Thrombopoietin receptor, the pEC50 was below 4.52.
`Cc1cccc(-n2[nH]c(C)c(/N=N/c3c(O)cc(S(=O)(=O)O)c4ccccc34)c2=O)c1` gave an Efficacy in assay [1] of 34%. Besides, on Thrombopoietin receptor, the negative logarithm of the EC50 (pEC50) is 6.15.
For `Cc1[nH]n(CCO)c(=O)c1/N=N/c1c(O)cc(S(=O)(=O)O)c2ccccc12`, the Efficacy in assay [1] is below 5%.
On the same count and under the same terms, next, `O=S(=O)(O)c1cc(O)c(/N=C/c2c(O)ccc3ccccc23)c2ccccc12`: below 5%.
Take `Cc1ccc(-n2[nH]c(-c3ccccc3)c(/N=N/c3c(O)cc(S(=O)(=O)O)c4ccccc34)c2=O)cc1C`: in assay [1], the Efficacy worked out at 92%. At Thrombopoietin receptor, this molecule showed a pEC50 of 6.05.
For `CC(C)(C)OC(=O)c1[nH]n(-c2ccc(C(C)(C)C)cc2)c(=O)c1/N=N/c1c(O)cc(S(=O)(=O)O)c2ccccc12`, in that order: 32% and 6.70.
Consider `Cc1ccc(-n2[nH]c(C)c(/N=N/c3c(O)cc(S(=O)(=O)O)c4ccccc34)c2=O)cc1`, for which the Efficacy in assay [1] is 53%; in assay [2] it was 90%. At Thrombopoietin receptor, this molecule gave a pEC50 of 5.70.
`Cc1ccc(-n2[nH]cc(/N=N/c3c(O)cc(S(=O)(=O)O)c4ccccc34)c2=O)cc1C` came in with an Efficacy in assay [1] of 95%. Moreover, the negative logarithm of the EC50 (pEC50) at Thrombopoietin receptor was 7.00.
In assay [1], `Cc1ccc(-n2[nH]c(C)c(/N=N/c3c(O)cc(C(=O)O)c4ccccc34)c2=O)cc1` showed an Efficacy of 47%. The same molecule gave a pEC50 at Thrombopoietin receptor of 5.70.
Consider `CC(C)(C)c1ccc(-n2[nH]c(C(=O)O)c(/N=N/c3c(O)cc(S(=O)(=O)O)c4ccccc34)c2=O)cc1`, for which the Efficacy in assay [1] is below 5%.
In assay [1], `Cc1[nH]n(-c2ccc([N+](=O)[O-])cc2)c(=O)c1/N=N/c1c(O)cc(S(=O)(=O)O)c2ccccc12` showed an Efficacy of 63%. The molecule also showed a pEC50 on Thrombopoietin receptor of 6.40.
For `Cc1[nH]n(-c2ccccn2)c(=O)c1/N=N/c1c(O)cc(S(=O)(=O)O)c2ccccc12`, in that order: 24% and 5.15.
For the molecule `Cc1[nH]n(-c2ccc(S(C)(=O)=O)cc2)c(=O)c1/N=N/c1c(O)cc(S(=O)(=O)O)c2ccccc12`, the Efficacy in assay [1] worked out at 18%. At Thrombopoietin receptor, the pEC50 was 5.52.
In the same order, the values of `Cc1[nH]n(-c2ccccc2)c(=O)c1/N=N/c1c(O)cc(S(=O)(=O)O)c2ccccc12` are 26% and 5.70.
For `Cc1ccccc1-n1[nH]c(C)c(/N=N/c2c(O)cc(S(=O)(=O)O)c3ccccc23)c1=O`, in that order: 30% and 5.00.
As to `Cc1[nH]n(-c2ccc(O)cc2)c(=O)c1/N=N/c1c(O)cc(S(=O)(=O)O)c2ccccc12`, the Efficacy in assay [1] is below 5%.
Molecule `CCNS(=O)(=O)c1cccc(-n2[nH]c(C)c(/N=N/c3c(O)cc(S(=O)(=O)O)c4ccccc34)c2=O)c1` yielded an Efficacy in assay [1] of 25%. Moreover, the pEC50 on Thrombopoietin receptor is 5.00.
For `COc1cc(O)c2ccccc2c1/N=N/c1c(O)cc(S(=O)(=O)O)c2ccccc12`, in that order: 19% and 5.52.
In the same order, the values of `O=S(=O)(O)c1cc(O)c(/N=N/c2c(O)c3ccccc3c3ccccc23)c2ccccc12` are 61% and 6.70.
In the same order, the values of `Cc1[nH]n(-c2cccc(C(C)(C)C)c2)c(=O)c1/N=N/c1c(O)cc(S(=O)(=O)O)c2ccccc12` are 71% and 7.15.
On to `O=[N+]([O-])c1cc(O)c(/N=N/c2c(O)ccc3ccccc23)c2ccccc12`, for which the Efficacy in assay [1] was below 5%.
Take `O=S(=O)(O)c1cc(O)c(/N=N/c2ccc3ccccc3c2O)c2ccccc12`: in assay [1], the Efficacy was 87%. Further, the pEC50 on Thrombopoietin receptor was 7.15.
Consider `Cc1[nH]n(C(C)(C)C)c(=O)c1/N=N/c1c(O)cc(S(=O)(=O)O)c2ccccc12`, for which, in assay [1], the Efficacy was below 5%.
Same read-out and setting: then `O=C(Nc1c(O)cc(S(=O)(=O)O)c2ccccc12)c1c(O)ccc2ccccc12`, with below 5%.
In assay [1], `CCOc1nn(-c2ccc(C)c(C)c2)c(O)c1/N=N/c1c(O)cc(S(=O)(=O)O)c2ccccc12` showed an Efficacy of 80%. For the same molecule, at Thrombopoietin receptor, the pEC50 was 6.22.
In the same order, the values of `Cc1[nH]n(-c2ccc(C(C)C)cc2)c(=O)c1/N=N/c1c(O)cc(S(=O)(=O)O)c2ccccc12` are 100% and 7.15.
In the case of `O=C(O)c1cc2ccccc2c(/N=N/c2c(O)cc(S(=O)(=O)O)c3ccccc23)c1O`, in assay [1], the Efficacy came to 48%. In addition, the pEC50 on Thrombopoietin receptor was 5.00.
In the same order, the values of `Cc1ccc(O)c(/N=N/c2c(O)cc(S(=O)(=O)O)c3ccccc23)c1` are 28% and 5.52.
For `Cc1[nH]n(Cc2ccccc2)c(=O)c1/N=N/c1c(O)cc(S(=O)(=O)O)c2ccccc12`, in that order: 32% and below 4.52.
Turning to `CC(C)(C)c1ccc(-n2[nH]c(N)c(/N=N/c3c(O)cc(S(=O)(=O)O)c4ccccc34)c2=O)cc1`, the Efficacy in assay [1] stood at 87%. Moreover, the pEC50 at Thrombopoietin receptor is 5.30.
Molecule `Cc1[nH]n(-c2cc(S(=O)(=O)O)ccc2Cl)c(=O)c1/N=N/c1c(O)cc(S(=O)(=O)O)c2ccccc12` registered an Efficacy in assay [1] below 5%.
On to `CCOC(=O)c1[nH]n(-c2ccc(C(C)(C)C)cc2)c(=O)c1/N=N/c1c(O)cc(S(=O)(=O)O)c2ccccc12`, for which the Efficacy in assay [1] amounted to 56%. For the same molecule, at Thrombopoietin receptor, the pEC50 was 5.70.
For `O=S(=O)(O)c1cc(O)c(NCc2c(O)ccc3ccccc23)c2ccccc12`, the Efficacy in assay [1] was below 5%.
